The results in this text go back to PubChem BioAssay AID822 (SRMLSC, 2007).

Activity calls are given as the source filed them.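 Rule for the calls: active = half-maximal effective dose for blocking growth of human endothelial cells at most 100 µM; inactive = the rest.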

One may read the viability as a read-out of living cells in per cent, often relative to untreated cells.

The experiment is described as follows: HUVEC proliferation inhibition, dose response, cell-based, ATP luminescence (AID 822).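 Note: cells exposed to compound for 72 h before the ATP read; 100% = median luminescence of untreated cell-only control wells on each plate.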 As to conditions: HUVEC proliferation, viability ATP luminescence; at 20 µM (top of the series). The procedure, abridged: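 Material – HUVEC · Amount – 1250 HUVEC cells seeded per well · Medium – EBM plus 2% FBS · Dosing – dose series 0.039 to 20 µM, DMSO 0.2% · Times – 72 h exposure, 37 °C · Detection – ATP luminescence · Read-out basis – % viability and fitted EC50 · Format – collagen-coated plates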
Regarding `OC1(Cc2ccn[nH]2)CCCCC1`, the viability is 93.6% (inactive).

Consider `O=C(Nc1nc(NC(=O)c2ccco2)n(-c2ccccc2)n1)c1ccccc1`, for which the viability was 84.5% (inactive).

For `CC1=C(C)CS(=O)N(S(=O)(=O)c2ccccc2)C1` (centres undefined), the viability is 80.3% (inactive).

`O=C(Oc1ccccc1-c1nnco1)c1ccc(Cl)cc1`: the viability was 105% (inactive).

For `CCC(C)(C)n1nnnc1C(c1cc2cc(C)cc(C)c2[nH]c1=O)N1CCN(Cc2ccc3c(c2)OCO3)CC1` (centres undefined), the viability was 80.5% (inactive).

On to `CCCN(CCO)Cc1cccc(Br)c1`, for which the viability is 92.7% (inactive).

Consider `CN(CCO)c1cc(Sc2nc3ccccc3s2)c2nonc2c1[N+](=O)[O-]`, for which the viability was 85.4% (inactive).

As for `CCOC(=O)c1ccc2c(c1)NC(=O)C(N1CCN(c3ccc(OC)cc3)CC1)S2` (centres undefined), the viability is 98% (inactive).

Take `CCOc1ccc(-c2nn3c(-c4ccccc4)nnc3s2)cc1`: the viability is 83.3% (inactive).

Turning to `Cn1c(SCC(=O)Nc2ccc(N3CCOCC3)cc2)nnc1-c1ccccc1`, the viability was 103% (inactive).

Take `COc1ccccc1NC(=O)C1C2C=CC(O2)C1C(=O)O` (centres undefined): the viability was 94.6% (inactive).

Consider `Cc1ccc(C(C#N)c2ccc(C(=O)c3ccc(F)cc3)cc2)cc1` (centres undefined), for which the viability is 84% (inactive).

Turning to `Cn1c(NC(=O)c2cccc(Cn3cc(Cl)cn3)c2)nc2ccccc21`, the viability was 83.1% (inactive).

As to `CCCC1(CCC)NC(=O)N(CC(=O)Nc2ccccc2OC)C1=O`, the viability was 113% (inactive).

For the compound `Cc1ccc(-c2nnc(N3CCN(C(=O)CSc4ncn[nH]4)CC3)c3ccccc23)cc1`, the viability is 85.9% (inactive).

For `CCOc1ccc(NS(=O)(=O)c2ccc(OCC(=O)NCCCOC)cc2)cc1`, the viability is 94.4% (inactive).

For the compound `CCn1c(SCC(=O)Nc2cc(C)on2)nc2sc3c(c2c1=O)CCCC3`, the viability is 86.3% (inactive).

For `O=C(Nc1cccnc1)c1ccc(Br)s1`, the viability is 90% (inactive).

In the case of `CC1=CC(C)(C)Nc2ccc(OC(=O)CN3C(=O)C4CCCCC4C3=O)cc21` (centres undefined), the viability was 91% (inactive).

Consider `Clc1ccc(Cn2cc(/C=N/n3cnnc3)c3ccccc32)c(Cl)c1`, for which the viability is 87.3% (inactive).

On to `O=C1CC(Sc2nnc(-c3ccccc3O)o2)C(=O)N1c1ccccc1` (centres undefined), for which the viability was 93% (inactive).

Take `C/C(=N\O)C(=O)C(CN1CCCCC1)CN1CCCCC1`: the viability was 81% (inactive).

As to `Cc1ccc(NC(=O)c2c(O)c3ccccc3n(C)c2=O)nc1`, the viability is 101% (inactive).

As for `CC1(C)Cc2ccccc2C(NNC(=O)c2ccccn2)=N1`, the viability was 93.7% (inactive).

In the case of `O=C(COc1nc2ccccc2nc1N1CCOCC1)N1CCc2ccccc21`, the viability was 86.1% (inactive).

Take `COc1cccc2c(C)nc(Nc3nc(CSc4nnc(C)s4)cc(=O)[nH]3)nc12`: the viability was 101% (inactive).

For the compound `Cn1c(=O)c2c(ncn2CC(=O)Nc2nc(-c3ccccc3Cl)cs2)n(C)c1=O`, the viability is 89.5% (inactive).

As to `O=C1CSC(c2ccccn2)N1Cc1cn2ccccc2n1` (centres undefined), the viability is 120% (inactive).

Take `COCCn1c(C)cc(C(=O)CSc2nc3ccccc3o2)c1C`: the viability is 96.1% (inactive).

Regarding `Brc1cccc(-c2nnc3sc(CNC4CCCC4)cn23)c1`, the viability was 84% (inactive).

For `c1ccc(CSc2nnc(-c3c[nH]c4ccccc34)o2)cc1`, the viability was 85.9% (inactive).

Turning to `O=C(/C=C/NNC(=O)c1ccccc1)c1ccccc1`, the viability was 109% (inactive).

In the case of `COc1ccc(NC(=O)CSc2nnc(CNC(=O)COc3ccc(Cl)cc3)o2)c(OC)c1`, the viability is 95.2% (inactive).

As for `Clc1ccc(-c2nc(NCCN3CCOCC3)c3ccccc3n2)cc1`, the viability is 86% (inactive).

On to `Cc1ccc(NC(=O)C(C)N2C(=O)c3ccccc3C2=O)cc1` (centres undefined), for which the viability is 90.9% (inactive).

As to `O=S1(=O)c2ccccc2N=NN1Cc1cc(Cl)cc(Cl)c1`, the viability is 84.9% (inactive).

Regarding `COc1ccc(Cl)cc1C(=O)n1nc(C)cc1C`, the viability was 96.7% (inactive).

As to `CC(C(=O)N1CCOCC1)N1C(=O)c2ccccc2C1=O` (centres undefined), the viability was 105% (inactive).

Turning to `CC(C)(C)n1cnc2cc(NS(=O)(=O)c3ccccc3)ccc21`, the viability is 105% (inactive).

As to `COc1ccc(-c2nnc(SCCc3ccccc3)n2N)cc1`, the viability is 108% (inactive).

On to `CCOC(=O)CNC(=O)C(=O)c1c(O)[nH]c2ccccc12`, for which the viability is 96.7% (inactive).

As for `CCOC(=O)c1c(NC(=O)C2COc3ccccc3O2)sc(C(C)=O)c1C` (centres undefined), the viability was 112% (inactive).

Regarding `Cn1c(=O)cc(SCC(=O)NCC2COc3ccccc3O2)c2ccccc21` (centres undefined), the viability is 98.4% (inactive).

Consider `COc1ccc(-c2noc(-c3ccc(Br)o3)n2)cc1OC`, for which the viability is 99.7% (inactive).

For `Cc1ccc(Cn2c(SCC(=O)Nc3cc(C)on3)nc3ccccc3c2=O)cc1`, the viability was 81.2% (inactive).

On to `COc1ccc(CCn2c(=S)[nH]c3cc(C(=O)NCc4ccco4)ccc3c2=O)cc1OC`, for which the viability is 102% (inactive).

For the compound `CC1CC(C)CN(S(=O)(=O)c2ccc(C(=O)NCCCn3ccnc3)cc2)C1` (centres undefined), the viability is 88.4% (inactive).

With `Cn1nnc(NC(=O)CSc2ccc(Cl)cc2)n1`, the viability was 103% (inactive).

For `Cc1sc2nc(SCC(=O)NCc3ccco3)n(CCc3ccccc3)c(=O)c2c1C`, the viability is 91.5% (inactive).

As to `Cc1nc2cc(N3CCCCC3)c(NC(=O)c3cccnc3)cc2c(=O)n1Cc1ccccc1`, the viability is 89.3% (inactive).

In the case of `CC(C)(C)c1ccc(-c2nnc(SCC(=O)O)n2N)cc1`, the viability is 106% (inactive).

For `Cc1cc(C(=O)Nc2nc3ccc(S(C)(=O)=O)cc3s2)c(C)o1`, the viability is 82.9% (inactive).

As to `CN(C)C(=O)CSc1cccc2cccnc12`, the viability is 84.4% (inactive).

On to `COc1ccc(N2C(=O)CC(Sc3nnc(-c4ccccc4)o3)C2=O)cc1` (centres undefined), for which the viability is 95% (inactive).

Take `O=C(CN1CCN(S(=O)(=O)c2ccc(F)cc2)CC1)Nc1ccc2c(c1)OCO2`: the viability is 116% (inactive).

For `CC1=C(C)CS(=O)N(S(=O)(=O)c2ccc(Cl)cc2)C1` (centres undefined), the viability was 101% (inactive).

For the compound `CC1(C)CSC(=S)N1S(=O)(=O)c1ccccc1`, the viability was 99.8% (inactive).

In the case of `COc1ccc2[nH]cc(C(=O)CN3CCN(C4CCCCC4)CC3)c2c1`, the viability was 85.4% (inactive).

Turning to `CSc1nnc2n(-c3ccc(C)cc3)c(=O)c3c4c(sc3n12)COC(C(C)C)C4` (centres undefined), the viability was 81.8% (inactive).

On to `CCC(=O)N1c2ccc(S(=O)(=O)CCC(=O)N3CCn4c3nc3ccccc34)cc2CC1C` (centres undefined), for which the viability is 84.1% (inactive).

For the compound `Cc1nn(C)c(C)c1NC(=O)CSc1nc(C2CC2)nc2c1cnn2-c1ccccc1`, the viability was 101% (inactive).

Consider `Cc1cc(C)n(-c2nc(Nc3ccccc3C)nc(-n3nc(C)cc3C)n2)n1`, for which the viability was 118% (inactive).

As to `COc1ccccc1N1CCN(C(=O)c2ccc(Br)s2)CC1`, the viability is 97.5% (inactive).

Consider `CCn1nc(C(=O)NC2=NCCS2)c2ccccc2c1=O`, for which the viability was 101% (inactive).
